Reference: ChEMBL document CHEMBL1125686, “(Benzoylphenyl)piperidines: a new class of immunomodulators” (1991)

How the values were obtained:
Mus musculus [1] = species: Mus musculus; assay: Maximal proliferation induced in the presence of the mitogen-PWM ( stimulated blastogenesis) in Mice cells at a dose of 10 ug/mL; format: functional; set-up: unit not given here
How it was run: (§1)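 Splenocytes from female DBA/2 mice, 6–9 weeks old; red cells lysed with cold 0.17 M NH₄Cl. Cells plated at 5 × 10⁶ cells/mL in RPMI 1640 with 5% FCS, with compound (5–80 μg/mL range) and Con A, PWM or PHA at a batch-optimized concentration. Cultured 72 h at 37 °C, 5% CO₂, with [³H]thymidine for the final 24 h, read by scintillation. Triplicate wells; mean ± SD of three cultures.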

Mus musculus [2] = assay: Percent of restoration of T- cell markers in nude mice (in vivo); format: functional
How it was run: (§2)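 Female nu/nu mice, 6–9 weeks old, dosed by gastric tube in 0.2 mL 2% arabic gum with 0.1% Tween-80; controls received vehicle only. Spleens taken 24 h later and splenocytes prepared. Thy1⁺ cells counted by direct FITC anti-Thy1 staining under epifluorescence. Five animals per group, mean ± SD.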

Mus musculus [3] = assay: […] induction of Thyl+ antigen expression on murine bone marrow cells at the concentration of 3 uM(Fraction B).(treated); format: functional
How it was run: (§3)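 Bone marrow from female C57 BL/6 mice, 5–8 weeks old, separated on a discontinuous BSA gradient. Fraction A (lowest density) and fraction B (next lowest) resuspended at 10⁶ cells/mL in HBSS with 5% BSA. Cells incubated 24 h with one compound concentration, then stained directly with FITC anti-Thy1 and counted by epifluorescence microscopy. % Thy1⁺ cells recorded for treated and control cultures.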

Mus musculus [4] = assay: Proliferation induced by the mitogen alone-Concanavalin A (control blastogenesis), in mice cells dosed at 5 ug/mL; format: functional; set-up: unit not given here; how it was run: as §1
Mus musculus [5] = assay: Percent of Thyl+ positive cells, in nude mice (in vivo); format: functional; how it was run: as §2
Mus musculus [6] = assay: […] induction of Thyl+ antigen expression on murine bone marrow cells at the concentration of 3 uM(Fraction B).(Control group); format: functional; how it was run: as §3
Mus musculus [7] = assay: Percent of restoration in nude mice (in vivo); format: functional; how it was run: as §2
Mus musculus [8] = species: Mus musculus; assay: Maximal proliferation induced in the presence of the mitogen-PHA ( stimulated blastogenesis) in Mice cells at a dose of 10 ug/mL
Mus musculus [9] = assay: Maximal proliferation induced in the presence of the mitogen-Concanavalin A (stimulated blastogenesis) in mice cells dosed at 5 ug/mL; format: functional; set-up: unit not given here; how it was run: as §1
Mus musculus [10] = species: Mus musculus; assay: Proliferation induced by the mitogen alone-PHA (control blastogenesis), in Mice cells at a dose of 5 ug/mL; format: functional; set-up: unit not given here; how it was run: as §1
Mus musculus [11] = species: Mus musculus; assay: Proliferation induced by the mitogen alone-PWM (control blastogenesis), in Mice cells at a dose of 10 ug/mL; format: functional; set-up: unit not given here; how it was run: as §1
Mus musculus [12] = assay: […] induction of Thyl+ antigen expression on murine bone marrow cells at the concentration of 3 uM(Fraction A).(treated); format: functional; how it was run: as §3
Mus musculus [13] = assay: Percent of Thyl+ positive cells / spleen x 10 e6 in nude mice (in vivo); format: functional; how it was run: as §2
Mus musculus [14] = assay: […] induction of Thyl+ antigen expression on murine bone marrow cells at the concentration of 3 uM(Fraction A).(Control group); format: functional; how it was run: as §3
Mus musculus [15] = assay: […] induction of Thyl+ antigen expression on murine bone marrow cells at the concentration of 2.5 uM(Fraction B).(treated); format: functional; how it was run: as §3
Mus musculus [16] = assay: […] induction of Thyl+ antigen expression on murine bone marrow cells at the concentration of 2.5 uM(Fraction A).(treated); format: functional; how it was run: as §3
Mus musculus [17] = assay: […] induction of Thyl+ antigen expression on murine bone marrow cells at the concentration of 2.5 uM(Fraction A).(Control group); format: functional; how it was run: as §3
Mus musculus [18] = assay: […] induction of Thyl+ antigen expression on murine bone marrow cells at the concentration of 2.5 uM(Fraction B).(Control group); format: functional; how it was run: as §3
Mus musculus [19] = species: Mus musculus; assay: Proliferation induced by the mitogen alone-PWM (control blastogenesis), in Mice cells at a dose of 40 ug/mL; format: functional; set-up: unit not given here
How it was run: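 Splenocytes from female DBA/2 mice aged 6–9 weeks, red cells lysed with cold 0.17 M NH4Cl, cultured at 5 × 10⁶ cells/mL in RPMI 1640 with 5% FCS. Pokeweed mitogen added at a batch-adjusted optimal level, 72 h at 37 °C, 5% CO2. [³H]thymidine pulse for the final 24 h, then scintillation counting. Triplicates; mean ± SD of three cultures.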

Mus musculus [20] = assay: […] induction of Thyl+ antigen expression on murine bone marrow cells at the concentration of 2.7 uM(Fraction B).(Control group); format: functional; how it was run: as §3
Mus musculus [21] = assay: […] induction of Thyl+ antigen expression on murine bone marrow cells at the concentration of 2.7 uM(Fraction A).(Control group); format: functional; how it was run: as §3
Mus musculus [22] = species: Mus musculus; assay: Maximal proliferation induced in the presence of the mitogen-PWM ( stimulated blastogenesis) in Mice cells at a dose of 40 ug/mL; format: functional; set-up: unit not given here; how it was run: as §1
Mus musculus [23] = assay: […] induction of Thyl+ antigen expression on murine bone marrow cells at the concentration of 2.7 uM(Fraction B).(treated); format: functional; how it was run: as §3
Mus musculus [24] = assay: […] induction of Thyl+ antigen expression on murine bone marrow cells at the concentration of 2.7 uM(Fraction A).(treated); format: functional; how it was run: as §3
Mus musculus [25] = assay: […] induction of Thyl+ antigen expression on murine bone marrow cells at the concentration of 3.2 uM(Fraction A).(treated); format: functional; how it was run: as §3
Mus musculus [26] = assay: […] induction of Thyl+ antigen expression on murine bone marrow cells at the concentration of 3.2 uM(Fraction B).(treated); format: functional; how it was run: as §3
Mus musculus [27] = assay: […] induction of Thyl+ antigen expression on murine bone marrow cells at the concentration of 3.2 uM(Fraction A).(Control group); format: functional; how it was run: as §3
Mus musculus [28] = assay: […] induction of Thyl+ antigen expression on murine bone marrow cells at the concentration of 3.2 uM(Fraction B).(Control group); format: functional; how it was run: as §3
Mus musculus [29] = assay: […] induction of Thyl+ antigen expression on murine bone marrow cells at the concentration of 7 uM(Fraction B).(treated); format: functional; how it was run: as §3
Mus musculus [30] = assay: […] induction of Thyl+ antigen expression on murine bone marrow cells at the concentration of 7 uM(Fraction A).(treated)); format: functional; how it was run: as §3
Mus musculus [31] = assay: […] induction of Thyl+ antigen expression on murine bone marrow cells at the concentration of 7 uM(Fraction A).(Control group); format: functional; how it was run: as §3
Mus musculus [32] = assay: […] induction of Thyl+ antigen expression on murine bone marrow cells at the concentration of 7 uM(Fraction B).(Control group); format: functional; how it was run: as §3
Mus musculus [33] = species: Mus musculus; assay: Proliferation induced by the mitogen alone-PHA (control blastogenesis), in Mice cells at a dose of 10 ug/mL; format: functional; how it was run: as §1
Mus musculus [34] = species: Mus musculus; assay: Maximal proliferation induced by the test compound in the presence of the mitogen-PHA ( stimulated blastogenesis) in Mice cells at a dose of 10 ug/mL; format: functional; how it was run: as §1
Mus musculus [35] = assay: […] induction of Thyl+ antigen expression on murine bone marrow cells at the concentration of 2.9 uM(Fraction A).(Control group); format: functional; how it was run: as §3
Mus musculus [36] = assay: […] induction of Thyl+ antigen expression on murine bone marrow cells at the concentration of 2.9 uM(Fraction B).(Control group); format: functional; how it was run: as §3
Mus musculus [37] = assay: […] induction of Thyl+ antigen expression on murine bone marrow cells at the concentration of 2.9 uM(Fraction A).(treated); format: functional; how it was run: as §3
Mus musculus [38] = assay: […] induction of Thyl+ antigen expression on murine bone marrow cells at the concentration of 2.9 uM(Fraction B).(treated); format: functional; how it was run: as §3

Row | SMILES | Proliferative response (Mus musculus [1]) | Restoration (Mus musculus [2]) | Proliferative response (Mus musculus [4]) | Thylpositive cells (Mus musculus [5]) | Restoration (Mus musculus [7]) | Proliferative response (Mus musculus [8]) | Proliferative response (Mus musculus [9]) | Proliferative response (Mus musculus [10]) | Proliferative response (Mus musculus [11]) | Thylpositive cells/spleen (Mus musculus [13]) | Proliferative response (Mus musculus [19]) | Proliferative response (Mus musculus [22]) | other results
1 | Nc1ccc(N2CCC(c3ccccc3)CC2)c(C(=O)c2ccc(Cl)cc2)c1 | 115.3 | 12.5% | 263.2 | 5.5% | 7.4% | 54.4 | 294.1 | 59.9 | 95.7 | 3.2e+06 cells/spleen |  |  | Differentiation (Mus musculus [3]): 6.4%; Differentiation (Mus musculus [6]): 5.2%; Differentiation (Mus musculus [12]): 7%; Differentiation (Mus musculus [14]): 3.8%
2 | CCOC(=O)Nc1ccc(N2CCC(C)CC2)c(C(=O)c2ccc(Cl)cc2)c1 |  | 3.2% | 8 | 3.4% | 3.3% |  | 16.3 |  |  | 2.5e+06 cells/spleen |  |  | Differentiation (Mus musculus [15]): 5.5%; Differentiation (Mus musculus [16]): 11.6%; Differentiation (Mus musculus [17]): 6.1%; Differentiation (Mus musculus [18]): 6.1%
3 | CC1CCCCN1c1ccc(N)cc1C(=O)c1ccc(Cl)cc1 (stereo not drawn) |  |  | 131.5 |  |  |  | 295 |  |  |  | 55.8 | 58.1 | Differentiation (Mus musculus [20]): 5%; Differentiation (Mus musculus [21]): 5.6%; Differentiation (Mus musculus [23]): 4.4%; Differentiation (Mus musculus [24]): 6%
4 | CCCCC1CCN(c2ccc(N)cc2C(=O)c2ccc(Cl)cc2)CC1 | 81.7 | 3.6% | 211.8 | 3.5% | 0.6% | 59.1 | 289.2 | 51.3 | 78.4 | 2.05e+06 cells/spleen |  |  | Differentiation (Mus musculus [25]): 4.2%; Differentiation (Mus musculus [26]): 6.4%; Differentiation (Mus musculus [27]): 3.8%; Differentiation (Mus musculus [28]): 5.2%
5 | CC1CCN(c2ccc(N)cc2C(=O)c2ccc(Cl)cc2)CC1 |  | 14.3% | 194.5 | 6.9% | 24.5% |  | 269.5 |  |  | 6.65e+06 cells/spleen | 36.5 | 101.9 | Differentiation (Mus musculus [29]): 11.4%; Differentiation (Mus musculus [30]): 11.5%; Differentiation (Mus musculus [31]): 5.6%; Differentiation (Mus musculus [32]): 5%; Proliferative response (Mus musculus [33]): 12.8; Proliferative response (Mus musculus [34]): 43.5
6 | CC1CCN(c2ccc(N)cc2C(=O)c2ccc(Cl)cc2)CC1C (stereo not drawn) |  |  | 48.6 |  |  |  | 50.2 |  |  |  | 67.3 | 75.8 | Differentiation (Mus musculus [35]): 6.1%; Differentiation (Mus musculus [36]): 6.1%; Differentiation (Mus musculus [37]): 8.8%; Differentiation (Mus musculus [38]): 3%
